pIC50: −log10 of the molar value. Values joined by “and” are separate entries in the source; they are usually repeats but may differ in a detail not shown here. Equal entries are not always repeated. One block for each compound: values may come before it.
Experiments:
human plasma [1] = test: Prothrombin time; settings: citrated human plasma
How it was run: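 One-stage recalcification PT on a fibrometer. Test compound was made up in citrated pooled normal human plasma and held 30 s at 37 °C. Clotting was then started with prewarmed reconstituted thromboplastin-D. Clotting time was plotted against concentration and fitted to a quadratic trend line, from which the concentration doubling clotting time was taken.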

human plasma [2] = test: Activated partial thromboplastin time; settings: for concentration required for a 2-fold increase in APTT: citrated human plasma
human factor XIa = human factor XIa (Homo sapiens, UniProt P03951); test: Direct inhibition of FXIa, chromogenic substrate; assay type: biochemical
Sequence of human factor XIa (P03951 19-387 limits assumed): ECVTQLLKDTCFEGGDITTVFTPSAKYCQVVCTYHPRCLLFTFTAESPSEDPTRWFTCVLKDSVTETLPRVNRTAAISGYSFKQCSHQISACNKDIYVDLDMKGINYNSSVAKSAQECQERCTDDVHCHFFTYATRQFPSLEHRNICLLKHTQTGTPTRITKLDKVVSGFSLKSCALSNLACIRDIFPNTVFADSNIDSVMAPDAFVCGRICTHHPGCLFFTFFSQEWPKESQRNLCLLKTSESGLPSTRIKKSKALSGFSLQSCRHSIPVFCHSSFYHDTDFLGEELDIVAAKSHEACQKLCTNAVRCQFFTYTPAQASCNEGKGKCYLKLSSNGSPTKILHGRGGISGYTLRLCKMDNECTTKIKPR
Sequence of human factor XIa (P03951 388-625 limits assumed): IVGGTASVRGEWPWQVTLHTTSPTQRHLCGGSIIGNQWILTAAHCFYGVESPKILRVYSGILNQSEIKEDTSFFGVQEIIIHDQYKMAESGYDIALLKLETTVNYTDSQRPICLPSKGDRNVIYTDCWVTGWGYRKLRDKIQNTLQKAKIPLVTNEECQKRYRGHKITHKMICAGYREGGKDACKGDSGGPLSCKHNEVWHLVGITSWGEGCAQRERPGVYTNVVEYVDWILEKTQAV

factor IXa = factor IXa (Homo sapiens, UniProt P00740); test: Chromogenic substrate hydrolysis assay, factor IXa; assay type: biochemical
Sequence of factor IXa (P00740 227-461 limits assumed): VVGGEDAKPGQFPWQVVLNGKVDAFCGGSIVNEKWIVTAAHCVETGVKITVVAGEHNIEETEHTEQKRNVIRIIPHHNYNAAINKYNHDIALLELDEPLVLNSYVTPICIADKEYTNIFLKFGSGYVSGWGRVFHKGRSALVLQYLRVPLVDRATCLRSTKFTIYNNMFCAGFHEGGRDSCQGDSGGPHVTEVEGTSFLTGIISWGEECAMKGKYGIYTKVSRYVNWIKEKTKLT
Sequence of factor IXa (P00740 47-191 limits assumed): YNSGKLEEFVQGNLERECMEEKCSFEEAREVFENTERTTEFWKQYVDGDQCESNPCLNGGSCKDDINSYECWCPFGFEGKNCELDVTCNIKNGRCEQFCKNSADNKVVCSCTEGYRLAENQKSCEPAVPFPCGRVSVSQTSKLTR
How it was run: (§1)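 Chromogenic substrate hydrolysis with human plasma enzymes, substrate level set from its KM. Enzyme and substrate in well: thrombin 6 nM with Spectrozyme TH 50 µM; factor Xa 1.09 nM with Spectrozyme FXa 125 µM; factor XIIa 5 nM with Spectrozyme FXIIa 125 µM; factor IXa 89 nM with Spectrozyme FIXa 850 µM. Residual activity read spectrophotometrically at six or more serial test compound dilutions, then dose–response fitted.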

bovine chymotrypsin = bovine chymotrypsin (Bos taurus, UniProt P00766); test: Chromogenic substrate hydrolysis assay, chymotrypsin; assay type: biochemical; settings: NI = no inhibition observed up to 1.8 mg/mL
How it was run: (§2)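 Digestive protease counter-screen: bovine trypsin 72.5 ng/mL with S-2222 80 µM, or bovine α-chymotrypsin 500 ng/mL with Spectrozyme CTY 240 µM (in-well levels; substrate chosen from KM). Fractional residual activity was measured spectrophotometrically at six or more serially diluted test compound concentrations, profiled for IC50.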

FXIa Wild Type = FXIa Wild Type (Homo sapiens, UniProt P03951); test: Michaelis-Menten kinetics of S-2366 hydrolysis by wild-type FXIa; assay type: biochemical
Sequence of FXIa Wild Type (P03951 19-387 limits assumed): as the sequence (P03951 19-387 limits assumed) above
Sequence of FXIa Wild Type (P03951 388-625 limits assumed): as the sequence (P03951 388-625 limits assumed) above

thrombin = thrombin (Homo sapiens, UniProt P00734); test: Chromogenic substrate hydrolysis assay, thrombin; assay type: biochemical
How it was run: as §1

factor XIIa = molecular target: T1, factor XIIa (Homo sapiens, UniProt P00748); test: Chromogenic substrate hydrolysis assay, factor XIIa; assay type: biochemical
T1 sequence (P00748 373-615 limits assumed): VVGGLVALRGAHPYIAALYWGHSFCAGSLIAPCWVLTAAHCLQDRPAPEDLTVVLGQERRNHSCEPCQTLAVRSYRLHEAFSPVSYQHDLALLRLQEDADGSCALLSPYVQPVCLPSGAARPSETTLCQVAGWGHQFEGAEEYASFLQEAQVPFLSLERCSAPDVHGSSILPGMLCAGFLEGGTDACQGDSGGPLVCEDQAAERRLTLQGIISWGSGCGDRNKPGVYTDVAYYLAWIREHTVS
T1 sequence (P00748 20-372 partner limits assumed): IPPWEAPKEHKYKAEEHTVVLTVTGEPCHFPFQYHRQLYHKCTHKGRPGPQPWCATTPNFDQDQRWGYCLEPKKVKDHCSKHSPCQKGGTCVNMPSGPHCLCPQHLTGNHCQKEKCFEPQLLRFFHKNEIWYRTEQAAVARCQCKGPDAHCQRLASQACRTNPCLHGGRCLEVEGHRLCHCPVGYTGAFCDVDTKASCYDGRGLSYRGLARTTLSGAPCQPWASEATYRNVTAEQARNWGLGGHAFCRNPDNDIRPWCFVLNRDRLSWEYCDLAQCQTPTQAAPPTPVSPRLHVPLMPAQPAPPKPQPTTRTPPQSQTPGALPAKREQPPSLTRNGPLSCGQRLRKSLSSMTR
How it was run: as §1

bovine trypsin = molecular target: T2, bovine trypsin (Bos taurus, UniProt P00760); test: Chromogenic substrate hydrolysis assay, trypsin; assay type: biochemical; settings: NI = no inhibition observed up to 1.8 mg/mL
T2 sequence (P00760 24-246): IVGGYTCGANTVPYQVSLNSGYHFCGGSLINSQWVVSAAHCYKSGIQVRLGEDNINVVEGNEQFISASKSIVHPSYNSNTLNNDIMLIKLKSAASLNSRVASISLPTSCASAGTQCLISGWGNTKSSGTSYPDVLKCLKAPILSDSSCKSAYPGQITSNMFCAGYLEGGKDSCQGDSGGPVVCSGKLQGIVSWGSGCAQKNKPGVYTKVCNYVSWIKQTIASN
How it was run: as §2

[3] = tested on: FXIa Catalytic Domain (FXIa-CD); test: Michaelis-Menten kinetics of S-2366 hydrolysis by FXIa catalytic domain; assay type: biochemical, human
human FXIa [4] = molecular target: T3, human FXIa (Homo sapiens, UniProt P03951); test: Inhibition of FXIa activation of FIX; assay type: biochemical; settings: 6 at 3 µM, FIX 0.5 µM, after 120 min of incubation
T3 sequence (P03951 19-387 limits assumed): as the sequence (P03951 19-387 limits assumed) above
T3 sequence (P03951 388-625 limits assumed): as the sequence (P03951 388-625 limits assumed) above

human FXIa [5] = molecular target: T3, human FXIa; test: Competitive inhibition of FXIa by 6 in the presence of UFH; assay type: biochemical
human whole blood = test: Thromboelastography
How it was run: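 Thromboelastography at 37 °C: 200 mM CaCl2 stock placed in cup, then sodium-citrated human whole blood containing test compound or water added to recalcify. The cup oscillated through 4°45′ at 0.1 Hz. R, α, maximum amplitude (MA) and shear elastic modulus G were recorded automatically, with G = 5000 × MA/(100 − MA).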

factor VIIa = factor VIIa (Homo sapiens, UniProt P08709); test: Chromogenic substrate hydrolysis assay, factor VIIa; assay type: biochemical; settings: NI = no inhibition observed up to 3.7 mg/mL
Sequence of factor VIIa (P08709 213-466 limits assumed): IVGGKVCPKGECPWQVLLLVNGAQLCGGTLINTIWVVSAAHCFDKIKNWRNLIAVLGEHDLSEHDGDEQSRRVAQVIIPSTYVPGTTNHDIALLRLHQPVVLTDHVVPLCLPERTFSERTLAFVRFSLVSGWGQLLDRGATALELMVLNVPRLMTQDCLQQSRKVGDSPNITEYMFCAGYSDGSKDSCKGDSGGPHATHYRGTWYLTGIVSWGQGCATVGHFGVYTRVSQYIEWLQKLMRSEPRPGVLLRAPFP
Sequence of factor VIIa (P08709 61-212 limits assumed): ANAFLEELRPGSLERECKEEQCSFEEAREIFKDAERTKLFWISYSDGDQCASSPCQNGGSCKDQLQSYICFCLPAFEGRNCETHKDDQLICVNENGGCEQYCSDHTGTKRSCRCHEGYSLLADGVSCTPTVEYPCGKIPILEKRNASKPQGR
Sequence of factor VIIa (P13726 33-295 partner): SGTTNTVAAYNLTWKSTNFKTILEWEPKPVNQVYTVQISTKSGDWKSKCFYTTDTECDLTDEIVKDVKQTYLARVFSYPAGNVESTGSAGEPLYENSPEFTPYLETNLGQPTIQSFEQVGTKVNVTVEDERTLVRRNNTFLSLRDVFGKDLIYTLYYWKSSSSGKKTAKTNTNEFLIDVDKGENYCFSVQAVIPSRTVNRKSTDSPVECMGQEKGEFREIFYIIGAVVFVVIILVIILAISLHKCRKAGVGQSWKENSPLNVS
How it was run: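 Plasma-derived human factor VIIa (8 nM) with 40 nM recombinant tissue factor and Spectrozyme factor VIIa substrate (1000 µM, in well; level chosen from KM). Residual activity was read spectrophotometrically across six or more serially diluted test compound concentrations to build an inhibition profile for IC50.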

[6] = 6 over the concentration range of 0–280 µg/mL

Compound: COc1cc([C@H]2Oc3cc([C@H]4Oc5cc(OS(=O)(=O)[O-])cc(O)c5C(=O)[C@@H]4OS(=O)(=O)[O-])ccc3O[C@@H]2COS(=O)(=O)[O-])ccc1OS(=O)(=O)[O-].[Na+].[Na+].[Na+].[Na+] [Molecule 2, sulfated silibinin]
- concentration required for a 2-fold increase in PT (human plasma [1]): much higher
- concentration required for a 2-fold increase in APTT (human plasma [2]): much higher

Compound: O=C(/C=C/c1ccc(OS(=O)(=O)[O-])c(OS(=O)(=O)[O-])c1)O[C@@H]1C[C@](O)(C(=O)[O-])C[C@@H](OS(=O)(=O)[O-])[C@H]1OS(=O)(=O)[O-].[Na+].[Na+].[Na+].[Na+].[Na+] [Molecule 4, sulfated chlorogenic acid]
- concentration required for a 2-fold increase in PT (human plasma [1]): much higher
- concentration required for a 2-fold increase in APTT (human plasma [2]): much higher

- inhibition of FXIa proteolytic activity (human factor XIa; highest concentration tested (300 µM)): completely inactive
Compound: O=C(OC[C@H]1O[C@@H](OC(=O)c2cc(O)c(O)c(O)c2)[C@H](OC(=O)c2cc(O)c(O)c(O)c2)[C@@H](OC(=O)c2cc(O)c(O)c(O)c2)[C@@H]1OC(=O)c1cc(O)c(O)c(O)c1)c1cc(O)c(O)c(O)c1 [Molecule 5, pentagalloyl glucopyranoside, reference compound]

- HS (factor IXa): 2.2 ± 0.6
- pIC50 (human factor XIa): 6.21
- selectivity for FXIa over other relevant enzymes (human factor XIa): at least 200 fold
- HS (Hill slope) (human factor XIa; S-2366 hydrolysis, pH 7.4, 37 °C): 1.3 ± 0.1
- IC50 (bovine chymotrypsin): no inhibition
- VMAX (FXIa Wild Type; [6] 0.005 µg/mL): 93.7 ± 3.2 mAU/min
- VMAX (FXIa Wild Type; [6] 0.5 µg/mL): 74.6 ± 2.6 mAU/min
- VMAX (FXIa Wild Type; [6] 2.5 µg/mL): 56.9 ± 1.5 mAU/min
- VMAX (FXIa Wild Type; [6] 5.0 µg/mL): 32.3 ± 2.1 mAU/min
- VMAX (FXIa Wild Type; [6] 50.0 µg/mL): 17.2 mAU/min and 17.2 ± 1.2 mAU/min
- ΔY (thrombin): 83 ± 10
- HS (factor XIIa): 3.0 ± 1.8
- IC50 (bovine trypsin): no inhibition
- formation of FIXaβ (human FXIa [4]): not detectable
- pIC50 (human FXIa [5]): 4.80
- HS (human FXIa [5]; UFH 0 µM): 1.3 ± 0.1
- HS (human FXIa [5]; UFH 0.13 µM): 1.4 ± 0.2
- HS (human FXIa [5]; UFH 3.33 µM): 1.7 ± 0.2
- HS (human FXIa [5]; UFH 33.3 µM): 4.0 ± 0.9
- IC50 (factor VIIa): no inhibition
Compound: O=C(OC[C@H]1O[C@@H](OC(=O)c2cc(OS(=O)(=O)[O-])c(O)c(OS(=O)(=O)[O-])c2)[C@H](OC(=O)c2cc(OS(=O)(=O)[O-])c(O)c(OS(=O)(=O)[O-])c2)[C@@H](OC(=O)c2cc(OS(=O)(=O)[O-])c(O)c(OS(=O)(=O)[O-])c2)[C@@H]1OC(=O)c1cc(OS(=O)(=O)[O-])c(O)c(OS(=O)(=O)[O-])c1)c1cc(OS(=O)(=O)[O-])c(O)c(OS(=O)(=O)[O-])c1.[Na+].[Na+].[Na+].[Na+].[Na+].[Na+].[Na+].[Na+].[Na+].[Na+] [Molecule 6, sulfated pentagalloylglucoside]
- concentration required for a 2-fold increase in PT (human plasma [1]): 298 µg/mL
- less effective than enoxaparin at molar levels (human plasma [2]; molar basis): 36 fold
- retention of inhibitory potency with the catalytic domain of FXIa [3]: ~ 100%
- decrease of VMAX ([3]; 6 from 0 to 5.0 µg/mL): ~5 fold
- VMAX ([3]; [6] 0.5 µg/mL): 53.9 ± 1.4 mAU/min
- G (shear elastic modulus strength) (human whole blood; 6 at 20 µg/mL): 8.2 × 10^3 kDynes/cm^3
- G (shear elastic modulus strength) (human whole blood; 6 at 135 µg/mL): 5.0 × 10^3 kDynes/cm^3
- G (shear elastic modulus strength) (human whole blood; 6 at 190 µg/mL): 3.8 × 10^3 kDynes/cm^3
- G (shear elastic modulus strength) (human whole blood; 6 at 280 µg/mL): 0.9 × 10^3 kDynes/cm^3
- reduction of G (human whole blood; [6]): ~8 fold
- reduction of MA (human whole blood; [6]): ~ 4 fold
